Tests used:
[1] = molecular target: Vascular endothelial growth factor receptor 2 (Homo sapiens, UniProt P35968); assay: Inhibition of VEGFR2 (unknown origin) using poly (Glu, Tyr) 4:1 after 30 mins by HTRF assay
Outline: (§1)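 HTRF assay using purified tyrosine kinase proteins in 50 mM HEPES pH 7.0 with DTT, MgCl2, MnCl2 and 0.1% NaN3. The substrate was poly(Glu,Tyr) 4:1 at 20 µg/mL, and ATP was added as a 10 mM solution. Compounds were diluted in 1% DMSO. Reactions ran 30 min at 25 °C and were stopped with Streptavidin-XL665 and Tk antibody cryptate.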

A549 [2] = assay: Cytotoxicity against human A549 cells after 72 hrs by MTT assay; assay type: functional, cell-based; conditions: A549, 72 h
Outline: (§2)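 Cells were grown in MEM with 10% FBS and seeded at about 4×10^3 cells per well, then held 24 h at 37 °C in 5% CO2. Compounds were added and the cells cultured 72 h. MTT was added to 5 µg/mL final for 4 h at 37 °C, and the formazan was dissolved in DMSO. IC50 is the mean of three determinations.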

U-87 MG = assay: Ratio of foretinib IC50 to compound IC50 for human U87MG cells after 72 hrs by MTT assay; assay type: functional, U-87MG ATCC
[3] = Cytotoxicity against human U87MG cells after 72 hrs by MTT assay; assay type: functional, cell-based, U-87MG ATCC; conditions: U-87 MG; outline: as §2
[4] = molecular target: Epidermal growth factor receptor (Homo sapiens, UniProt P00533); assay: Inhibition of EGFR (unknown origin) using poly (Glu, Tyr) 4:1 after 30 mins by HTRF assay; outline: as §1
[5] = molecular target: Mast/stem cell growth factor receptor Kit (Homo sapiens, UniProt P10721); assay: Inhibition of c-Kit (unknown origin) using poly (Glu, Tyr) 4:1 after 30 mins by HTRF assay; outline: as §1
[6] = molecular target: T1, Receptor-type tyrosine-protein kinase FLT3 (Homo sapiens, UniProt P36888); assay: Inhibition of Flt-3 (unknown origin) using poly (Glu, Tyr) 4:1 after 30 mins by HTRF assay; outline: as §1
T1 sequence (P36888 whole entry): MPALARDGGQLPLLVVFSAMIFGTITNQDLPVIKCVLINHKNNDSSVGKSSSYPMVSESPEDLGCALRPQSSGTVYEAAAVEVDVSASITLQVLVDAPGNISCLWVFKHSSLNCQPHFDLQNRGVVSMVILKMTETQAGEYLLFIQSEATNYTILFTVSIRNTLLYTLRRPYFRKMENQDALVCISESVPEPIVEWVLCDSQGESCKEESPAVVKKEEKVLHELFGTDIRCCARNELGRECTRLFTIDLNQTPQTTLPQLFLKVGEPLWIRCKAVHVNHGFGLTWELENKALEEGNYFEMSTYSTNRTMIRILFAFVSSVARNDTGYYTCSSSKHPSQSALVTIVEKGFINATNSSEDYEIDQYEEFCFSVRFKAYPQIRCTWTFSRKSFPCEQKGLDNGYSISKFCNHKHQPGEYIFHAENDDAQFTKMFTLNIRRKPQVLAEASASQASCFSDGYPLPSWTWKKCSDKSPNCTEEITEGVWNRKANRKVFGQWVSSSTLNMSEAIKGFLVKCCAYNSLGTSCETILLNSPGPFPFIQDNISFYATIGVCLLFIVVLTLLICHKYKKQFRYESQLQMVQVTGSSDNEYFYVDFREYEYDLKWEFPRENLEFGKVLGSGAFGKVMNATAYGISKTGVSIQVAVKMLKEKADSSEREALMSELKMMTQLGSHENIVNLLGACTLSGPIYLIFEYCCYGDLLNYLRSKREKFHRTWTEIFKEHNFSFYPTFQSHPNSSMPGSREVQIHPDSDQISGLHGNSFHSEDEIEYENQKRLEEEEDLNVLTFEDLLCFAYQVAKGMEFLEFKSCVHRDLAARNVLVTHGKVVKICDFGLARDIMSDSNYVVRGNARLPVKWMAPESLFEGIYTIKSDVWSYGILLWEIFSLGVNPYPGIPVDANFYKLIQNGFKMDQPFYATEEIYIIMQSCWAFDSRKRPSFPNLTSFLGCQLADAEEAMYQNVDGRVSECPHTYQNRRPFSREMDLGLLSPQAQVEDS

HT-29 [7] = assay: Ratio of foretinib IC50 to compound IC50 for human HT-29 cells after 72 hrs by MTT assay; assay type: functional
[8] = Ratio of foretinib IC50 to compound IC50 for human H460 cells after 72 hrs by MTT assay; assay type: functional
A549 [9] = assay: Ratio of foretinib IC50 to compound IC50 for human A549 cells after 72 hrs by MTT assay; assay type: functional
[10] = Cytotoxicity against human H460 cells after 72 hrs by MTT assay; conditions: NCI-H460, 72 h
[11] = Cytotoxicity against human MKN45 cells after 72 hrs by MTT assay; conditions: MKN-45, 72 h
HT-29 [12] = assay: Cytotoxicity against human HT-29 cells after 72 hrs by MTT assay; conditions: HT-29, 72 h
[13] = molecular target: Platelet-derived growth factor receptor beta (Homo sapiens, UniProt P09619); assay: Inhibition of PDGFRbeta (unknown origin) using poly (Glu, Tyr) 4:1 after 30 mins by HTRF assay; outline: as §1
[14] = molecular target: Hepatocyte growth factor receptor (Homo sapiens, UniProt P08581); assay: Inhibition of c-Met (unknown origin) using poly (Glu, Tyr) 4:1 after 30 mins by HTRF assay

Vascular endothelial growth factor receptor 2, sequence (P35968 whole entry): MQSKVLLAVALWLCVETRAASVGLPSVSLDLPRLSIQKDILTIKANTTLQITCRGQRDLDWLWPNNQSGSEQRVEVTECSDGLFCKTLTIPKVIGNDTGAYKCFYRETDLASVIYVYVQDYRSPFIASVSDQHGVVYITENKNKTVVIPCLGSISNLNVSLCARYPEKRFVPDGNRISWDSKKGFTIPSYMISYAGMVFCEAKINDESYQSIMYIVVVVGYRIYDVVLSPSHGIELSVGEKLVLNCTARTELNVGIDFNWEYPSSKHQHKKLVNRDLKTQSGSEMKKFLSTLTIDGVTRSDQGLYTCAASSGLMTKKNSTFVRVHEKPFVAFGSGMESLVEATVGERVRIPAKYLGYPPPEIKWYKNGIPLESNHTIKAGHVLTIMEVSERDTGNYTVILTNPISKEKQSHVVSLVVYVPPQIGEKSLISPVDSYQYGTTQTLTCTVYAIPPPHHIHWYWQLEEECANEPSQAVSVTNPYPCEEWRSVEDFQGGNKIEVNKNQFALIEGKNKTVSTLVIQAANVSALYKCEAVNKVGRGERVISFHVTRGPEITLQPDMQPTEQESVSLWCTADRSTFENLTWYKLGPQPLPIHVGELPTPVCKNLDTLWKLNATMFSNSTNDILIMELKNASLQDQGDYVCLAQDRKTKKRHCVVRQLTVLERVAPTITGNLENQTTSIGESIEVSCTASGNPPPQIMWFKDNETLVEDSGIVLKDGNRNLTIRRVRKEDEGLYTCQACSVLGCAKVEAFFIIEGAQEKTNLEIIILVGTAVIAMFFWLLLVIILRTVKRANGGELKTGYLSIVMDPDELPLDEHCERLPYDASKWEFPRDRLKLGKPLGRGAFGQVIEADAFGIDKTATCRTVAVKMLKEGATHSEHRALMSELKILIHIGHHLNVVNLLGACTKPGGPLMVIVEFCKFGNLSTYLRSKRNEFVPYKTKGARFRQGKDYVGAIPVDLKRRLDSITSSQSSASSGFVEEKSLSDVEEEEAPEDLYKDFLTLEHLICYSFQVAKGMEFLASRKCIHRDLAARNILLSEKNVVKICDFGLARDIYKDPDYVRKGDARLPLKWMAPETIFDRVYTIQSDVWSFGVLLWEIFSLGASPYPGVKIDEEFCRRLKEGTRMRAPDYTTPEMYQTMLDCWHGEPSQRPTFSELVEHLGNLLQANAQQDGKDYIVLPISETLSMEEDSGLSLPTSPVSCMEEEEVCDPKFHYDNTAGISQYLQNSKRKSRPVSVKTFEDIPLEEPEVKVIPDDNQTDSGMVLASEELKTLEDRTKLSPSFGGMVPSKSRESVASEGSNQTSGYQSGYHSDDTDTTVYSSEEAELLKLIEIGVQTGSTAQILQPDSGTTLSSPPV
Platelet-derived growth factor receptor beta, sequence (P09619 whole entry): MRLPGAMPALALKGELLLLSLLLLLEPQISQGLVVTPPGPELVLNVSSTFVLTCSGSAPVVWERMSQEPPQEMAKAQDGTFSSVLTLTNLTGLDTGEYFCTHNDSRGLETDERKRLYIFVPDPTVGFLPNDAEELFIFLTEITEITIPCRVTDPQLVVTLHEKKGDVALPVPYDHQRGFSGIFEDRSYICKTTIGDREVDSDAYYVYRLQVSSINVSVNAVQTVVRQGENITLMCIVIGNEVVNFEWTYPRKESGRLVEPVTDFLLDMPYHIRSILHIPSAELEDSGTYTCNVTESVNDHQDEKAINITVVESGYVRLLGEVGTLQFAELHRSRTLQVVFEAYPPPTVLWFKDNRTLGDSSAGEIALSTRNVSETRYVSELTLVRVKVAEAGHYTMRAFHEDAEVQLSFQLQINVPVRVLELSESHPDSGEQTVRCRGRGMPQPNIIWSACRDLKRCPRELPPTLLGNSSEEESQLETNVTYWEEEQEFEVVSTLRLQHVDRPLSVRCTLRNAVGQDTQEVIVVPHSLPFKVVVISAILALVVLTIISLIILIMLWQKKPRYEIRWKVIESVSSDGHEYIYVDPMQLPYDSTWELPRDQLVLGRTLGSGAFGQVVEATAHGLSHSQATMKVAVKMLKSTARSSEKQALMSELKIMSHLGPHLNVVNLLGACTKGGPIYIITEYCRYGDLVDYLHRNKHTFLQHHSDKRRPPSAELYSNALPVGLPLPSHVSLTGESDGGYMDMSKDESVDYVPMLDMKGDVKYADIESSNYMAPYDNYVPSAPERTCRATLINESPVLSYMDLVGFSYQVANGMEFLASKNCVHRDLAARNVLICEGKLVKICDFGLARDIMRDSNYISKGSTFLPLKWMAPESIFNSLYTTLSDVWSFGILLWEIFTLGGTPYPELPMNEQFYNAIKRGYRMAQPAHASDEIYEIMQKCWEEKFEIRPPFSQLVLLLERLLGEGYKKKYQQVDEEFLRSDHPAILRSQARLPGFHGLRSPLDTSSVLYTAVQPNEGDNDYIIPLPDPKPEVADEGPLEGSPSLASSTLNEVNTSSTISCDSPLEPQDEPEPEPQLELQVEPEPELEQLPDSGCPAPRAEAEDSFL
Epidermal growth factor receptor, sequence (P00533 whole entry): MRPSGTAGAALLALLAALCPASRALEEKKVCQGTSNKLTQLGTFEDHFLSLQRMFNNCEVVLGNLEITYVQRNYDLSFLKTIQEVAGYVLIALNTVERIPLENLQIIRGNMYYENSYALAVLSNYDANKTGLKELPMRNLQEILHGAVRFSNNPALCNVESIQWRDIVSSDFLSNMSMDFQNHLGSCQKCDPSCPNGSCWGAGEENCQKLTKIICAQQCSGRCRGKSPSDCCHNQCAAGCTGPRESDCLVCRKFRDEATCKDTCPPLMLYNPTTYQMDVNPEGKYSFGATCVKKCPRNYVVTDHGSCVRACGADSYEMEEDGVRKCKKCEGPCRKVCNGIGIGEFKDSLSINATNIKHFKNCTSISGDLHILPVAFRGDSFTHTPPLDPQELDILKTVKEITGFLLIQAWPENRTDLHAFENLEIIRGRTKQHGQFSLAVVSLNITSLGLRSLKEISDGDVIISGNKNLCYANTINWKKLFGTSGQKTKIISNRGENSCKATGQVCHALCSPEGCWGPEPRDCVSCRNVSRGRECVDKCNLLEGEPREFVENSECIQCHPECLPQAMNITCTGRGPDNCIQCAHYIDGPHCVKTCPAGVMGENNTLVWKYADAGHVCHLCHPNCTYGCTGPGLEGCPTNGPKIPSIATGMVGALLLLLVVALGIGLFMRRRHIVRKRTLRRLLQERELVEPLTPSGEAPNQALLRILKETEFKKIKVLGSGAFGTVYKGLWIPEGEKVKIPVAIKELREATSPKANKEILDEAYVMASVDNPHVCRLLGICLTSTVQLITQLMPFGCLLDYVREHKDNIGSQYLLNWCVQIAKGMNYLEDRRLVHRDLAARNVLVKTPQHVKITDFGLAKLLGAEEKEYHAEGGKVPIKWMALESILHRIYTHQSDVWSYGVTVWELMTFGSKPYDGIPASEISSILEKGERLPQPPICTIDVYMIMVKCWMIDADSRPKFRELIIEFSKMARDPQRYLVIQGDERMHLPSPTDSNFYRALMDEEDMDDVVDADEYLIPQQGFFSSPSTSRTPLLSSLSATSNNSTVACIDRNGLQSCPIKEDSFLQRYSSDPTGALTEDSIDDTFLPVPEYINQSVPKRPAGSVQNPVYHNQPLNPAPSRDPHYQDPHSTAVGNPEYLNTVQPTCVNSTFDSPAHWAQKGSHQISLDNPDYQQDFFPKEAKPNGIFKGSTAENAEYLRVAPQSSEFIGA
Mast/stem cell growth factor receptor Kit, sequence (P10721 whole entry): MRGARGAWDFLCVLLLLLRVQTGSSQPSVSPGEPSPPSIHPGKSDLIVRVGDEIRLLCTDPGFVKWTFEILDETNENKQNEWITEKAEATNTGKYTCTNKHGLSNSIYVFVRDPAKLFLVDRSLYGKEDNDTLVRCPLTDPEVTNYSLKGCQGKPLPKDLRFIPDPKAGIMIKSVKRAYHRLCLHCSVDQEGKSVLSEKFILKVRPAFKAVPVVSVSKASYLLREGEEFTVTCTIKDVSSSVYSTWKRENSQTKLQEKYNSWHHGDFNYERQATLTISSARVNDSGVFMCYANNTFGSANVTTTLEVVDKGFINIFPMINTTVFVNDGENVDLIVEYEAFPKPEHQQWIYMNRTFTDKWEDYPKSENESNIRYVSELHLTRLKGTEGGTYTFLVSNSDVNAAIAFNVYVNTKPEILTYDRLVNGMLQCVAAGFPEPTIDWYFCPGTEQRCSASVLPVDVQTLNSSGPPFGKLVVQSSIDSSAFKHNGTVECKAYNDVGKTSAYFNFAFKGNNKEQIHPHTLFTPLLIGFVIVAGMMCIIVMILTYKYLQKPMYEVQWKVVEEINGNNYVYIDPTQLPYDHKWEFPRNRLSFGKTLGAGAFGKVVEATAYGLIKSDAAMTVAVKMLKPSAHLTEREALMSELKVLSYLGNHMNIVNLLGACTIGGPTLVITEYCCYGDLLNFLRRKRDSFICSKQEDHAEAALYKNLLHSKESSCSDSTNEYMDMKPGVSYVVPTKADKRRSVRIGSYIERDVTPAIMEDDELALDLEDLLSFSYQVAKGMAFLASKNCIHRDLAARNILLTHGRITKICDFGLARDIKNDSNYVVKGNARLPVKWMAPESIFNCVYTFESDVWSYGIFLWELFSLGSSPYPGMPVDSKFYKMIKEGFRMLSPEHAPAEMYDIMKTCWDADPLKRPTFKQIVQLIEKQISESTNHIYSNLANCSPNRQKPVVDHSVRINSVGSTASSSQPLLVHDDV

SMILES: COc1cc2c(Oc3ccc(N/C=C4\C(=O)NC(=O)N(c5ccc(C)cc5)C4=O)cc3F)ccnc2cc1OCCCN1CCCC1
- IC50 [1]: 384 nM
- IC50 (A549 [2]): 72 nM
- Ratio IC50 (U-87 MG): 1.7
- IC50 [3]: 640 nM
- IC50 [4]: > 100 µM
- IC50 [5]: 652 nM
- IC50 [6]: 496 nM
- Ratio IC50 (HT-29 [7]): 1.2
- Ratio IC50 [8]: 3.7
- Ratio IC50 (A549 [9]): 1.8
- IC50 [10]: 51 nM
- IC50 [11]: 57 nM
- IC50 (HT-29 [12]): 130 nM
- IC50 [13]: 531 nM
- IC50 [14]: 1.15 nM

Source: ChEMBL document CHEMBL3112515, “Discovery of novel 6,7-disubstituted-4-phenoxyquinoline derivatives bearing 5-(aminomethylene)pyrimidine-2,4,6-trione moiety as c-Met kinase inhibitors” (Bioorg Med Chem, 2014)
